Results taken from ChEMBL document CHEMBL1955742, “Synthesis and SAR studies of phenanthroindolizidine and phenanthroquinolizidine alkaloids as potent anti-tumor agents” (2012).

Experiments:
Assay type in all cases: functional
HL-60 [1] = experiment: Antiproliferative activity against human HL60 cells after 72 hrs by SRB assay
In short: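 HL60 human promyelocytic leukemia cells were seeded and grown for 24 h, then given compounds and cultured for another 72 h. Read-out was SRB, per the table footnote. GI50 was obtained by the Logit method from three or more independent experiments.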

A549 [2] = experiment: Antiproliferative activity against human A549 cells after 72 hrs by MTT assay
In short: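 A549 human lung adenocarcinoma epithelial cells were seeded and grown for 24 h, then exposed to compounds for a further 72 h. Proliferation was read by MTT, as assigned in the table footnote. GI50 was calculated by the Logit method from at least three independent experiments.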

HL-60 [3] = experiment: Antiproliferative activity against human HL60 cells at 10^-8 mol/L after 72 hrs by SRB assay; conditions: HL-60, 72 h
HL-60 [4] = experiment: Antiproliferative activity against human HL60 cells at 10^-7 mol/L after 72 hrs by SRB assay; conditions: HL-60, 72 h
HL-60 [5] = experiment: Antiproliferative activity against human HL60 cells at 10^-6 mol/L after 72 hrs by SRB assay; conditions: HL-60, 72 h
A549 [6] = experiment: Antiproliferative activity against human A549 cells at 10^-6 mol/L after 72 hrs by MTT assay; conditions: A549, 72 h
A549 [7] = experiment: Antiproliferative activity against human A549 cells at 10^-8 mol/L after 72 hrs by MTT assay; conditions: A549, 72 h
A549 [8] = experiment: Antiproliferative activity against human A549 cells at 10^-7 mol/L after 72 hrs by MTT assay; conditions: A549, 72 h

SMILES	GI50 (HL-60 [1]; Homo sapiens, HL-60, 72 h) [nM]	GI50 (A549 [2]; Homo sapiens, A549, 72 h) [nM]	other results
COc1ccc2c3c(c4cc(OC)c(OC)cc4c2c1)CN1CCC[C@H]1[C@H]3O	< 1	30	–
COc1ccc2c3c(c4cc(OC)c(OC)cc4c2c1)CN1CCC[C@@H]1[C@@H]3O	300	3700	–
COc1ccc2c3c(c4cc(OC)c(OC)cc4c2c1)CN1CCC[C@H]1C3	60	90	–
COc1ccc2c3c(c4cc(OC)c(OC)cc4c2c1)[C@H](NC(C)=O)[C@@H]1CCCN1C3	50	50	–
COc1ccc2c3c(c4cc(OC)c(OC)cc4c2c1)CN1CCC[C@@H]1C3	300	700	–
COc1cc2c3c(c4ccc(O)cc4c2cc1OC)CN1CCC[C@H]1C3	100	40	inhibition at 0.01 µM (HL-60 [3]): 37.4%; inhibition at 0.1 µM (HL-60 [4]): 76.1%; inhibition at 1 µM (HL-60 [5]): 85.8%; inhibition at 1 µM (A549 [6]): 85.9%; inhibition at 0.01 µM (A549 [7]): 21.9%; inhibition at 0.1 µM (A549 [8]): 71.3%
COc1cc2c3c(c4cc(OC)c(OC)cc4c2cc1OC)[C@@H](O)[C@H]1CCCN1C3	–	1290	inhibition at 0.01 µM (HL-60 [3]): 12.7%; inhibition at 0.1 µM (HL-60 [4]): 37.1%; inhibition at 1 µM (HL-60 [5]): 76%; inhibition at 1 µM (A549 [6]): 68.9%; inhibition at 0.01 µM (A549 [7]): 12.3%; inhibition at 0.1 µM (A549 [8]): 31.3%
COc1cc2c3c(c4cc(OC)c(OC)cc4c2cc1OC)[C@H](O)[C@H]1CCCN1C3	–	–	inhibition at 0.01 µM (HL-60 [3]): 12.1%; inhibition at 0.1 µM (HL-60 [4]): 16.1%; inhibition at 1 µM (HL-60 [5]): 27%; inhibition at 1 µM (A549 [6]): 17.9%; inhibition at 0.01 µM (A549 [7]): 5%; inhibition at 0.1 µM (A549 [8]): 5.6%
COc1ccc2c3c(c4cc(OC)c(OC)cc4c2c1)[C@H](O)[C@@H]1CCCN1C3	> 10000	> 10000	–
COc1ccc2c3c(c4cc(OC)c(OC)cc4c2c1)[C@@H](O)[C@H]1CCCN1C3	> 10000	> 10000	–
COc1cc2c3c(c4cc(OC)c(OC)cc4c2cc1OC)[C@H](N)[C@@H]1CCCN1C3	300	1100	–
COc1ccc2c3c(c4cc(OC)c(OC)cc4c2c1)[C@H](N)[C@@H]1CCCN1C3	1600	400	–
COc1ccc2c3c(c4cc(OC)c(OC)cc4c2c1)CN1CCC[C@H]1[C@H]3N	50	100	–
COc1cc2c3c(c4cc(OC)c(OC)cc4c2cc1OC)[C@H](NC(C)=O)[C@@H]1CCCN1C3	> 10000	> 10000	–
COc1ccc2c3c(c4cc(OC)c(OC)cc4c2c1)CN1CCC[C@H]1[C@H]3NC(C)=O	1200	1500	–
COc1cc2c3c(c4cc(OC)c(OC)cc4c2cc1OC)[C@H](NC(=O)C(C)(C)C)[C@@H]1CCCN1C3	> 10000	> 10000	–
COc1ccc2c3c(c4cc(OC)c(OC)cc4c2c1)[C@H](NC(=O)C(C)(C)C)[C@@H]1CCCN1C3	> 10000	> 10000	–
COc1ccc2c3c(c4cc(OC)c(OC)cc4c2c1)CN1CCC[C@H]1[C@H]3NC(=O)C(C)(C)C	> 10000	> 10000	–
COc1cc2c3c(c4cc(OC)c(OC)cc4c2cc1OC)CN1CCCC[C@H]1C3	< 1	60	–
COc1cc2c3c(c4cc(OC)c(OC)cc4c2cc1OC)CN1CCCC[C@@H]1C3	< 1	< 1	–
COc1ccc2c3c(c4cc(OC)c(OC)cc4c2c1)C[C@@H]1CCCCN1C3	–	–	GI50 (HL-60 [1]): < 1 nM; GI50 (A549 [2]): < 1 nM
COc1ccc2c3c(c4cc(OC)c(OC)cc4c2c1)CN1CCCC[C@H]1C3	600	700	–
